Laboratory results from ChEMBL document CHEMBL1150397, “Towards the first inhibitors of trihydroxynaphthalene reductase from Curvularia lunata: synthesis of artificial substrate, homology modelling and initial screening” (Bioorg Med Chem, 2008).
Active and inactive are the calls of the source. The rule behind the calls is not given here.

Biological target: not listed separately
Test: (§1) Inhibition of recombinant Curvularia lunata trihydroxynaphthalene reductase
Details: not given
Method in brief: (§2)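 GST-fusion 3HNR from C. lunata expressed in E. coli BL21-AI, bound on glutathione-Sepharose, thrombin-cleaved, purity checked by SDS-PAGE. Initial rates of DDBO oxidation with NADP+ reduction followed at 340 nm (NADPH absorbance), 25 °C. Conditions: 0.2 µM enzyme, 100 µM DDBO, 500 µM coenzyme, 100 mM phosphate pH 7.0, 1% final DMF. Compounds screened at 100 µM; IC50 determined over 5–200 µM where screening inhibition exceeded 35%.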

For `CCOC(=O)c1cc(=O)c2cc(C)cc([N+](=O)[O-])c2o1`, which IC50 is on record?
The IC50 was 167 µM.

With `CCc1cccc2c3c([nH]c12)C(CC)(CC(=O)O)OCC3` (configuration not stated) [ETODOLAC] as the compound, how does the IC50 read?
Its IC50 is 17 µM.

For `COc1ccc2cc(CCC(C)=O)ccc2c1` [NABUMETONE], which IC50 is on record?
Its IC50 is 111 µM.

With `O=C(O)Cc1ccccc1Nc1c(Cl)cccc1Cl` [DICLOFENAC SODIUM] as the compound, how does the IC50 read?
The IC50 was 108 µM.

For `O=C1CC(=O)c2ccccc21`, which IC50 is on record?
The IC50 was 66 µM.

For `CCOC(=O)c1cc(=O)c2cc(C)ccc2o1`, which IC50 is on record?
Its IC50 is 120 µM.

System: Curvularia lunata
Test: as §1
Details: not given
Method in brief: as §2

With `CC(C)Cc1ccc(C(C)C(=O)O)cc1` (configuration not stated) as the compound, how does the Activity read?
The Activity was “inactive”.

With `CCOc1ccc(NC(C)=O)cc1` as the compound, how does the Activity read?
Its Activity is “inactive”.

Which Activity does the source give for `CC(C(=O)O)c1cccc(C(=O)c2ccccc2)c1` (configuration not stated) here?
Its Activity is “inactive”.

For `CC(=O)Nc1ccc(O)cc1`, which Activity is on record?
Its Activity is “inactive”.

Same assay, conditions: concentration not given here

With `Cc1ccc(-c2cc(C(F)(F)F)nn2-c2ccc(S(N)(=O)=O)cc2)cc1` as the compound, how does the inhibition read?
Its inhibition is 17%.

Which inhibition does the source give for `COc1ccc2cc([C@H](C)C(=O)O)ccc2c1` here?
The inhibition was 9%.
